# Experimental data published in ChEMBL document CHEMBL4118229, “lH-Pyrazolo[3,4-b]quinolin-3-amine derivatives inhibit growth of colon cancer cells via apoptosis and sub G1 cell cycle arrest” (Bioorg Med Chem Lett, 2018).
# Calls of active or inactive are those of the source. The rule behind the calls is not given here.
# Assays:
# [1] = test system: HCT-15; test: Antiproliferative activity against human HCT15 cells by MTT assay; type: functional, cell-based
# [2] = test system: MDA-MB-231; test: Antiproliferative activity against human MDA-MB-231 cells by MTT assay; type: functional, cell-based
# [3] = test system: HT-29; test: Antiproliferative activity against human HT-29 cells by MTT assay; type: functional, cell-based
# [4] = test system: A2780; test: Antiproliferative activity against human A2780 cells by MTT assay; type: functional, cell-based
# [5] = test system: MCF7; test: Antiproliferative activity against human MCF7 cells by MTT assay; type: functional, cell-based
# [6] = test system: DU-145; test: Antiproliferative activity against human DU145 cells by MTT assay; type: functional, cell-based
# [7] = test system: HCT-116; test: Antiproliferative activity against human HCT116 cells by MTT assay; type: functional, cell-based
# [8] = test system: HEK293; test: Antiproliferative activity against human HEK293 cells by MTT assay; type: cell-based
# [9] = test system: LN-229; test: Antiproliferative activity against human LN229 cells by MTT assay; type: functional, cell-based
# [10] = test system: LoVo; test: Antiproliferative activity against human LoVo cells by MTT assay; type: functional, cell-based
# [11] = test system: PC-3; test: Antiproliferative activity against human PC3 cells by MTT assay; type: functional, cell-based
# [12] = test system: HCT-116; test: Induction of apoptosis in human HCT116 cells assessed as apoptotic cells at 30 uM after 24 hrs by Alexa Fluor 488 Annexin V/MitoTracker red staining-based flow cytometric analysis (reference value: 7.48%); type: functional
# [13] = test system: HCT-116; test: Inhibition of colony formation in human HCT116 cells assessed as decrease in colony size at 5 to 20 uM; type: functional, cell-based
# In short: (§1)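 HCT116 colony formation assay with 5, 10 or 20 μM, or vehicle. Colony number, density and size recorded. Three independent repeats.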
# [14] = test system: HCT-116; test: Induction of apoptosis in human HCT116 cells assessed as nuclear condensation at 5 to 10 uM after 24 hrs by DAPI staining-based fluorescent microscopic analysis; type: functional, cell-based
# In short: (§2)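 HCT116 cells given 5 or 10 μM, or vehicle, for 24 or 48 h. Cells fixed and stained with DAPI. Condensed and fragmented nuclei assessed by fluorescence microscopy at 40X.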
# [15] = test system: HCT-116; test: Induction of apoptosis in human HCT116 cells assessed as viable cells at 30 uM after 24 hrs by Alexa Fluor 488 Annexin V/MitoTracker red staining-based flow cytometric analysis (reference value: 92.5%); type: functional; conditions: HCT-116, 24 h, read-out: Activity
# [16] = test system: HCT-116; test: Cell cycle arrest in human HCT116 cells assessed as S phase accumulation at 10 uM after 24 hrs by propidium iodide staining-based flow cytometric analysis (reference value: 9.18%); type: functional
# [17] = test system: HCT-116; test: Induction of apoptosis in human HCT116 cells assessed as apoptotic cells at 20 uM after 24 hrs by Alexa Fluor 488 Annexin V/MitoTracker red staining-based flow cytometric analysis (reference value: 7.48%); type: functional
# [18] = test system: HCT-116; test: Induction of apoptosis in human HCT116 cells assessed as viable cells at 10 uM after 24 hrs by Alexa Fluor 488 Annexin V/MitoTracker red staining-based flow cytometric analysis (reference value: 92.5%); type: functional; conditions: HCT-116, 24 h, read-out: Activity
# [19] = test system: HCT-116; test: Induction of apoptosis in human HCT116 cells assessed as apoptotic cells at 5 uM after 24 hrs by Alexa Fluor 488 Annexin V/MitoTracker red staining-based flow cytometric analysis (reference value: 7.48%); type: functional
# [20] = test system: HCT-116; test: Cell cycle arrest in human HCT116 cells assessed as S phase accumulation at 5 uM after 24 hrs by propidium iodide staining-based flow cytometric analysis (reference value: 9.18%); type: functional
# [21] = test system: HCT-116; test: Cytotoxicity against human HCT116 cells assessed as cell confluence at 10 to 30 uM up to 72 hrs (reference value: 60%); type: functional
# [22] = test system: HCT-116; test: Inhibition of colony formation in human HCT116 cells assessed as decrease in reduction in mean colony formation rate at 5 to 20 uM; type: functional, cell-based; in short: as §1
# [23] = test system: HCT-116; test: Cell cycle arrest in human HCT116 cells assessed as subG1 phase accumulation at 20 uM after 24 hrs by propidium iodide staining-based flow cytometric analysis (reference value: 3.81%); type: functional
# [24] = test system: HCT-116; test: Induction of apoptosis in human HCT116 cells after 24 hrs by Alexa Fluor 488 Annexin V/MitoTracker red staining-based flow cytometric analysis; type: functional, cell-based
# [25] = test system: HCT-116; test: Cell cycle arrest in human HCT116 cells assessed as G1 phase accumulation at 10 uM after 24 hrs by propidium iodide staining-based flow cytometric analysis (reference value: 78.7%); type: functional
# [26] = test system: HCT-116; test: Induction of apoptosis in human HCT116 cells assessed as viable cells at 20 uM after 24 hrs by Alexa Fluor 488 Annexin V/MitoTracker red staining-based flow cytometric analysis (reference value: 92.5%); type: functional; conditions: HCT-116, 24 h, read-out: Activity
# [27] = test system: HCT-116; test: Cytotoxicity against human HCT116 cells at 1 to 30 uM incubated for 72 hrs by inverted microscopy
# [28] = test system: HCT-116; test: Cell cycle arrest in human HCT116 cells assessed as G1 phase accumulation at 20 uM after 24 hrs by propidium iodide staining-based flow cytometric analysis (reference value: 78.7%); type: functional
# [29] = test system: HCT-116; test: Cell cycle arrest in human HCT116 cells assessed as sub G1 phase accumulation after 24 hrs by propidium iodide staining-based flow cytometric analysis; type: functional
# [30] = test system: HEK293; test: Cytotoxicity against human HEK293 cells at 1 to 30 uM incubated for 72 hrs by inverted microscopy; conditions: hek293, 72 h
# [31] = test system: HCT-116; test: Induction of apoptosis in human HCT116 cells assessed as apoptotic cells at 10 uM after 24 hrs by Alexa Fluor 488 Annexin V/MitoTracker red staining-based flow cytometric analysis (reference value: 7.48%); type: functional
# [32] = test system: HCT-116; test: Cell cycle arrest in human HCT116 cells assessed as G1 phase accumulation at 5 uM after 24 hrs by propidium iodide staining-based flow cytometric analysis (reference value: 78.7%); type: functional
# [33] = test system: HCT-116; test: Cytotoxicity against human HCT116 cells assessed as reduction in cell confluence at 10 to 30 uM after 20 hrs; type: functional, cell-based
# [34] = test system: HCT-116; test: Cell cycle arrest in human HCT116 cells assessed as G2 phase accumulation at 5 uM after 24 hrs by propidium iodide staining-based flow cytometric analysis (reference value: 7.56%); type: functional
# [35] = test system: HCT-116; test: Cell cycle arrest in human HCT116 cells assessed as G2 phase accumulation at 10 uM after 24 hrs by propidium iodide staining-based flow cytometric analysis (reference value: 7.56%); type: functional
# [36] = test system: HCT-116; test: Cell cycle arrest in human HCT116 cells assessed as subG1 phase accumulation at 5 uM after 24 hrs by propidium iodide staining-based flow cytometric analysis (reference value: 3.81%); type: functional
# [37] = test system: HCT-116; test: Induction of apoptosis in human HCT116 cells assessed as viable cells at 5 uM after 24 hrs by Alexa Fluor 488 Annexin V/MitoTracker red staining-based flow cytometric analysis (reference value: 92.5%); type: functional; conditions: HCT-116, 24 h, read-out: Activity
# [38] = test system: HCT-15; test: Cytotoxicity against human HCT15 cells at 1 to 30 uM incubated for 72 hrs by inverted microscopy
# [39] = test system: HCT-116; test: Cell cycle arrest in human HCT116 cells assessed as G2 phase accumulation at 20 uM after 24 hrs by propidium iodide staining-based flow cytometric analysis (reference value: 7.56%); type: functional
# [40] = test system: HCT-116; test: Cell cycle arrest in human HCT116 cells assessed as S phase accumulation at 20 uM after 24 hrs by propidium iodide staining-based flow cytometric analysis (reference value: 9.18%); type: functional
# [41] = test system: HCT-116; test: Induction of apoptosis in human HCT116 cells assessed as chromatin condensation at 5 to 10 uM after 48 hrs by DAPI staining-based fluorescent microscopic analysis; type: functional, cell-based; in short: as §2
# [42] = test system: HCT-116; test: Induction of apoptosis in human HCT116 cells assessed as nuclear fragmentation at 5 to 10 uM after 24 hrs by DAPI staining-based fluorescent microscopic analysis; type: functional, cell-based; in short: as §2
# [43] = test system: LoVo; test: Cytotoxicity against human LoVo cells at 1 to 30 uM incubated for 72 hrs by inverted microscopy
# [44] = test system: HCT-116; test: Cell cycle arrest in human HCT116 cells assessed as subG1 phase accumulation at 10 uM after 24 hrs by propidium iodide staining-based flow cytometric analysis (reference value: 3.81%); type: functional
smiles,measurement,setting,value
COc1ccc2nc3[nH]nc(N)c3cc2c1,IC50,[1],69.3 µM
same,IC50,[2],62.3 µM
same,IC50,[3],85.2 µM
same,IC50,[4],35.8 µM
same,IC50,[5],49.5 µM
same,IC50,[6],76.5 µM
same,IC50,[7],57 µM
same,IC50,[8],> 100 µM
same,IC50,[9],93.7 µM
same,IC50,[10],55.6 µM
same,IC50,[11],> 100 µM
COc1cc2cc3c(N)n[nH]c3nc2cc1OC,IC50,[1],12.8 µM
same,IC50,[2],77.9 µM
same,IC50,[3],19.4 µM
same,IC50,[4],19.6 µM
same,IC50,[5],72.1 µM
same,IC50,[6],73.4 µM
same,IC50,[7],40.8 µM
same,IC50,[8],81.1 µM
same,IC50,[9],26 µM
same,IC50,[10],33.4 µM
same,IC50,[11],65.2 µM
Nc1n[nH]c2nc3c(ccc4ccccc43)cc12,IC50,[1],68.6 µM
same,IC50,[2],> 100 µM
same,IC50,[3],98.7 µM
same,IC50,[4],13.5 µM
same,IC50,[5],73.6 µM
same,IC50,[6],> 100 µM
same,IC50,[7],76.1 µM
same,IC50,[8],> 100 µM
same,IC50,[9],54.3 µM
same,IC50,[10],80.6 µM
same,IC50,[11],59.7 µM
Cc1ccc2[nH]c3nnc(N)c-3cc2c1,IC50,[1],> 100 µM
same,IC50,[2],> 100 µM
same,IC50,[3],32.9 µM
same,IC50,[4],98.3 µM
same,IC50,[5],> 100 µM
same,IC50,[6],> 100 µM
same,IC50,[7],> 100 µM
same,IC50,[8],> 100 µM
same,IC50,[9],61.2 µM
same,IC50,[10],89.6 µM
same,IC50,[11],> 100 µM
Nc1n[nH]c2nc3cc(Cl)ccc3cc12,IC50,[1],44.8 µM
same,IC50,[2],89.9 µM
same,IC50,[3],42.3 µM
same,IC50,[4],59.9 µM
same,IC50,[5],> 100 µM
same,IC50,[6],> 100 µM
same,IC50,[7],56.6 µM
same,IC50,[8],36.6 µM
same,IC50,[9],58.6 µM
same,IC50,[10],77.5 µM
same,IC50,[11],> 100 µM
Cc1cc2cc3c(N)[nH]nc3nc2cc1C,IC50,[1],> 100 µM
same,IC50,[2],> 100 µM
same,IC50,[3],> 100 µM
same,IC50,[4],> 100 µM
same,IC50,[5],78.8 µM
same,IC50,[6],> 100 µM
same,IC50,[7],> 100 µM
same,IC50,[8],> 100 µM
same,IC50,[9],38.9 µM
same,IC50,[10],> 100 µM
same,IC50,[11],> 100 µM
COc1ccc2cc3c(N)n[nH]c3nc2c1,Activity,[12],53.3%
same,inhibition,[13],Active
same,Activity,[14],Active
same,viability at 30 µM,[15],46.7%
same,Activity,[16],15.1%
same,Activity,[17],34%
same,IC50,[1],9.6 µM
same,viability at 10 µM,[18],68.1%
same,Activity,[19],22.9%
same,Activity,[20],14.5%
same,Activity,[21],<=20%
same,inhibition,[22],Active
same,IC50,[2],50.6 µM
same,Activity,[23],55.9%
same,Activity,[24],Dose-dependent effect
same,IC50,[3],3.9 µM
same,Activity,[25],45.9%
same,viability at 20 µM,[26],66%
same,IC50,[4],56.6 µM
same,Activity,[27],Active
same,Activity,[28],33.5%
same,Activity,[29],Dose-dependent effect
same,IC50,[5],59.2 µM
same,Activity,[30],Non-Toxic
same,Activity,[31],31.8%
same,Activity,[32],59.3%
same,Activity,[33],Active
same,Activity,[34],1.37%
same,Activity,[35],5.3%
same,Activity,[36],22.4%
same,IC50,[6],53.4 µM
same,IC50,[7],2.3 µM
same,viability at 5 µM,[37],77%
same,Activity,[38],Active
same,IC50,[8],45.8 µM
same,Activity,[39],0.6%
same,Activity,[40],7.99%
same,IC50,[9],7.8 µM
same,Activity,[41],Active
same,IC50,[10],10.2 µM
same,Activity,[42],Active
same,IC50,[11],87.1 µM
same,Activity,[43],Active
same,Activity,[44],32%
Nc1[nH]nc2nc3ccccc3cc12,IC50,[1],58.6 µM
same,IC50,[2],> 100 µM
same,IC50,[3],95.7 µM
same,IC50,[4],83.9 µM
same,IC50,[5],81.5 µM
same,IC50,[6],> 100 µM
same,IC50,[7],67.7 µM
same,IC50,[8],> 100 µM
same,IC50,[9],7.8 µM
same,IC50,[10],88.6 µM
same,IC50,[11],> 100 µM
